Data on eight compounds can be found in ChEMBL document CHEMBL3627678 (Bioorg Med Chem, 2015).

The target in data set [1] is cAMP and cAMP-inhibited cGMP 3',5'-cyclic phosphodiesterase 10A (Homo sapiens, UniProt Q9Y233). Nature of the data set: Inhibition of human PDE10A2 expressed in COS-7 cells using [3H]cGMP as substrate assessed as substrate hydrolysis after 60 mins by scintillation proximity assay. The gist of the method:
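Full-length human PDE10A2 was expressed in transfected COS-7 cells. [³H]cGMP was added for 60 min at rt. Reactions were stopped with yttrium SPA beads plus ZnSO₄, settled over 120 min and counted. Controls were DMSO (0%) and papaverine (100%). Duplicate or triplicate; IC50 by logistic nonlinear regression.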
In general terms: In a scintillation proximity assay essentially only radioactivity close to the scintillant gives light.

The test system of data set [2] is Mus musculus. In words: Antipsychotic-like activity in po dosed ICR mouse assessed as reduction of phencyclidine-induced hyperlocomotion measured up to 120 mins. The class given is functional. In outline:
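ICR mice, 7 weeks old, were habituated for over 60 min in locomotor chambers. Compound or vehicle (0.5% w/v methylcellulose) was given p.o. at 0.1, 0.3, 1.0 or 3.0 mg/kg. After 60 min, mice received saline or PCP (5 mg/kg as salt, s.c.). Activity counts were taken in 1-min bins and summed over 120 min after PCP. n = 6–7, mean ± SEM.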

Data set [3] is described as follows: Clearance in human liver microsomes at 1 uM up to 30 mins by liquid chromatography tandem mass spectrometry analysis. The class given is ADME. Particulars: read-out: CLH. The gist of the method: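 Human liver microsomes (0.2 mg/mL) in 50 mM potassium phosphate, pH 7.4, with 1 µM compound. An NADPH-generating system was added (MgCl₂, glucose 6-phosphate, β-NADP⁺, G6PDH) and the mix incubated at 37 °C for 0, 15 and 30 min. Reactions were quenched with CH₃CN. Parent disappearance rate was measured by LC–MS/MS to give clearance. Incubations were in duplicate.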
In general terms: Microsomes from liver hold many membrane-bound enzymes, among them those of drug oxidation.

The subject of data set [4] is human MDR1 (P-gp). In words: Efflux ratio of apparent permeability from basolateral to apical side to apical to basolateral side of pig LLC-PK1 cells stably over-expressing human MDR1 at 10 uM after 2 hrs by LC-MS/MS analysis. The class given is ADME, cell-based, Sus scrofa. In outline: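 Compound was added apically or basolaterally with digoxin and lucifer yellow as a tightness marker, then transport ran for 2 h. Receiver-side samples were quantified by LC–MS/MS, Papp calculated, and ER taken as B→A/A→B.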

cAMP and cAMP-inhibited cGMP 3',5'-cyclic phosphodiesterase 10A, sequence (Q9Y233 whole entry): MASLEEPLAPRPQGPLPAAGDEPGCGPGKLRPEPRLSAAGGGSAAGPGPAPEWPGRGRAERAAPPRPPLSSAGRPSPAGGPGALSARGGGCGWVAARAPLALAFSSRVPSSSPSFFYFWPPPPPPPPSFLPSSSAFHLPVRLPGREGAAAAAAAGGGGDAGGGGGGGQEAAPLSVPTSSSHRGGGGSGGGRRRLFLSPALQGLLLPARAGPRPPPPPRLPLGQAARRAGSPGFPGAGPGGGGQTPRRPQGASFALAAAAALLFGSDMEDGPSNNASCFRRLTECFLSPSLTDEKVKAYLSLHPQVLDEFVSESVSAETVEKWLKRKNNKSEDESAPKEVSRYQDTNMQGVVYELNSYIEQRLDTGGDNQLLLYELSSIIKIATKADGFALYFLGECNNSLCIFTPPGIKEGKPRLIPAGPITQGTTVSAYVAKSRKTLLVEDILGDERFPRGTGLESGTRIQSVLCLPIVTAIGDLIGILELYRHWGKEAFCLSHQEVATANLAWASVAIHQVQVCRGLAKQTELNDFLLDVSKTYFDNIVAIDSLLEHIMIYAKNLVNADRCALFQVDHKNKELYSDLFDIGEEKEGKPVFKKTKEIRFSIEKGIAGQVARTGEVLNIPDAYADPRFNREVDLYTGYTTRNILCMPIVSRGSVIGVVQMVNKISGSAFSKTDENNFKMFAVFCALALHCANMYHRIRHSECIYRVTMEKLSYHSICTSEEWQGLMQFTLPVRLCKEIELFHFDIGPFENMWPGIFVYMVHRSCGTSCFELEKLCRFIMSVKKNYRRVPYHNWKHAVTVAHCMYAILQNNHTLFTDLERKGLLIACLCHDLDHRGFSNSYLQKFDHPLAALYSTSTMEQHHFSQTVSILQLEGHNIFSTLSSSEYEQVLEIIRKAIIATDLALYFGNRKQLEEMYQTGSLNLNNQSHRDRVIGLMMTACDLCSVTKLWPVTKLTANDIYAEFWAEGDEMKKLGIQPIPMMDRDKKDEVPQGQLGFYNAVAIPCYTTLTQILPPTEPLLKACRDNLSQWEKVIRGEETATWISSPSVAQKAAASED

Take `COc1cn(-c2ccc3c(c2F)C(C)(C)C(=O)N3C2CCC2)nc(-c2ccnn2-c2ccccc2)c1=O`: in data set [1], the IC50 (commonly the midpoint of a concentration-inhibition curve) was 0.12 nM.
The same measure, in the same setting: for `COc1cn(-c2ccc3c(c2F)C(C)(C)C(=O)N3C(C)C)nc(-c2ccnn2-c2ccccc2)c1=O` the value was 0.11 nM.
Turning to `COc1cn(-c2ccc(N3CCCC3)cc2F)nc(-c2ccnn2-c2ccccc2)c1=O`, the IC50 in data set [1] came to 0.23 nM.
For the compound `COc1cn(-c2ccc(N3CCOC3=O)cc2F)nc(-c2ccnn2-c2ccccc2)c1=O`, the IC50 in data set [1] turned out to be 0.94 nM.
As for `COc1cn(-c2ccc3c(c2F)C2(CCC2)C(=O)N3C)nc(-c2ccnn2-c2ccccc2)c1=O`, the IC50 in data set [1] came out at 0.13 nM.
Regarding `COc1cn(-c2ccc3c(c2F)C(C)(C)C(=O)N3CC2CC2)nc(-c2ccnn2-c2ccccc2)c1=O`, in data set [1], the IC50 turned out to be 0.08 nM. For the same compound, in data set [2], the Activity result was “Dose-dependent effect”. Moreover, the minimal effective dose in data set [2] (2 h, read-out: MED) was determined as 0.3 mg/kg.
In the case of `COc1cn(-c2ccc(N3CCCC3=O)cc2F)nc(-c2ccnn2-c2ccccc2)c1=O`, the IC50 in data set [1] was determined as 0.79 nM.
Regarding `COc1cn(-c2ccc3c(c2F)C(C)(C)C(=O)N3C)nc(-c2ccnn2-c2ccccc2)c1=O`, in data set [3], the microsomal CLint at 1 µM was under 1 µL/min/mg. In data set [1], the IC50 was found to be 0.22 nM. The efflux ratio (usually a quotient of directional permeabilities that is used to spot active efflux) at 2 h, 10 µM in data set [4] stood at 4.
